# Experimental data taken from ChEMBL document CHEMBL2401654, “Synthesis, characterization, and biological assessment of the four stereoisomers of the H(3) receptor antagonist 5-fluoro-2-methyl-N-[2-methyl-4-(2-methyl[1,3']bipyrrolidinyl-1'-yl)phenyl]benzamide” (Bioorg Med Chem Lett, 2013).
# pIC50, pKi: −log10 of the molar value.
# Assays:
# Cytochrome P450 2D6 = Cytochrome P450 2D6 (Homo sapiens, UniProt P10635); test: Inhibition of CYP2D6 (unknown origin); type: ADME
# Cytochrome P450 2C9 = Cytochrome P450 2C9 (Homo sapiens, UniProt P11712); test: Inhibition of CYP2C9 (unknown origin); type: ADME
# hERG (KCNH2) [1] = molecular target: T1, hERG (KCNH2) (Homo sapiens, UniProt Q12809); test: Inhibition of human ERG transfected in CHO cells at 1 uM by patch clamp assay relative to control; type: cell-based; settings: CHO cells transfected with human ERG
# Outline: (§1)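 Whole-cell patch clamp on CHO cells stably transfected with the human ERG gene.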
# Histamine H3 receptor [2] = molecular target: Histamine H3 receptor (Homo sapiens, UniProt Q9Y5N1); test: Displacement of [3H]N-alpha-methylhistamine from recombinant human histamine H3 receptor transfected in CHO cell membranes after 1 hr by scintillation counting analysis
# Outline: (§2)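 Radioligand displacement of [3H]N-α-methylhistamine using membranes from CHO cells stably transfected with recombinant human or rat H3 receptor. Ki is presented as a range of multiple experiments (n ≥ 3).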
# [3] = Drug metabolism in mouse liver microsomes at 5 uM after 20 mins; type: ADME, Microsome; settings: read-out: Drug metabolism
# Outline: (§3)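 Substrate at 5 µM incubated at 37 °C for 20 min with in-house liver microsome preparations (human, mouse or rat). Reported as the percentage of parent compound metabolized.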
# [4] = Drug metabolism in human liver microsomes at 5 uM after 20 mins; type: ADME, Microsome; settings: read-out: Drug metabolism; outline: as §3
# Cytochrome P450 1A2 = molecular target: T2, Cytochrome P450 1A2 (Homo sapiens, UniProt P05177); test: Inhibition of CYP1A2 (unknown origin); type: ADME
# T2 sequence (P05177 whole entry): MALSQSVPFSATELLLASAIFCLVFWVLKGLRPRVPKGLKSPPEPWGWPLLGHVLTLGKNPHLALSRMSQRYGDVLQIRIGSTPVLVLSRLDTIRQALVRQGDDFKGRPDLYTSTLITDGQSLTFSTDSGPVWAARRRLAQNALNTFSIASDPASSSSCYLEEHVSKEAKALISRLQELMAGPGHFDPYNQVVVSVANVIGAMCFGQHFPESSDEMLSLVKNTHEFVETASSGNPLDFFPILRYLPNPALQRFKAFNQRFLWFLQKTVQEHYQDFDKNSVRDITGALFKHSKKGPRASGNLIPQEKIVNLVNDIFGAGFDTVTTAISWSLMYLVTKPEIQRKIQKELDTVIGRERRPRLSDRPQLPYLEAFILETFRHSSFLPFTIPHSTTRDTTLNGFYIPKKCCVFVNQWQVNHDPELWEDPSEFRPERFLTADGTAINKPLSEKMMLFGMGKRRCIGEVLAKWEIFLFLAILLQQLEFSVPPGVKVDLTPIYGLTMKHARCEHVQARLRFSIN
# Cytochrome P450 2C19 = Cytochrome P450 2C19 (Homo sapiens, UniProt P33261); test: Inhibition of CYP2C19 (unknown origin); type: ADME
# Salmonella typhimurium = test: Mutagenic activity in Salmonella typhimurium by Ames test; type: toxicity, organism-based; settings: salmonella enterica subsp. enterica serovar typhimurium
# Cytochrome P450 2B6 = molecular target: T3, Cytochrome P450 2B6 (Homo sapiens, UniProt P20813); test: Inhibition of CYP2B6 (unknown origin); type: ADME
# T3 sequence (P20813 whole entry): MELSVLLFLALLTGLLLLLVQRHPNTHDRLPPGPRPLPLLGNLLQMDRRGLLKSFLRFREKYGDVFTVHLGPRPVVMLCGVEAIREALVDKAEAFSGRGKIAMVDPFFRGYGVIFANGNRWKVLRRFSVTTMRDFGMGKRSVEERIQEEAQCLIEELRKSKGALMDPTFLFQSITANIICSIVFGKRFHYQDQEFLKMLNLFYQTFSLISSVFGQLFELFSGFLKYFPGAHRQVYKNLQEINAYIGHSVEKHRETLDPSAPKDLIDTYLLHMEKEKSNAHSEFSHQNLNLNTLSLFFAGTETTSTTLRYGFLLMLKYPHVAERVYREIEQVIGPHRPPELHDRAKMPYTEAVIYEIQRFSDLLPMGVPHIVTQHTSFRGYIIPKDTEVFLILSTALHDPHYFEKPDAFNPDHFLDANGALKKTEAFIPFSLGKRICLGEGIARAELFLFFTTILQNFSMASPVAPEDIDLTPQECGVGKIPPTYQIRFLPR
# Cytochrome P450 3A4 = Cytochrome P450 3A4 (Homo sapiens, UniProt P08684); test: Inhibition of CYP3A4 (unknown origin); type: ADME
# hERG (KCNH2) [5] = molecular target: T1, hERG (KCNH2); test: Inhibition of human ERG transfected in CHO cells at 10 uM by patch clamp assay relative to control; type: cell-based; settings: CHO cells transfected with human ERG; outline: as §1
# [6] = Drug metabolism in rat liver microsomes at 5 uM after 20 mins; type: ADME, Microsome; settings: read-out: Drug metabolism; outline: as §3
# Histamine H3 receptor [7] = molecular target: Histamine H3 receptor (Rattus norvegicus, UniProt Q9QYN8); test: Displacement of [3H]N-alpha-methylhistamine from recombinant rat histamine H3 receptor transfected in CHO cell membranes after 1 hr by scintillation counting analysis; set-up: species or system Membrane; outline: as §2
# [8] = Genotoxicity in micronucleus (unknown origin)
# T1 sequence (Q12809 whole entry): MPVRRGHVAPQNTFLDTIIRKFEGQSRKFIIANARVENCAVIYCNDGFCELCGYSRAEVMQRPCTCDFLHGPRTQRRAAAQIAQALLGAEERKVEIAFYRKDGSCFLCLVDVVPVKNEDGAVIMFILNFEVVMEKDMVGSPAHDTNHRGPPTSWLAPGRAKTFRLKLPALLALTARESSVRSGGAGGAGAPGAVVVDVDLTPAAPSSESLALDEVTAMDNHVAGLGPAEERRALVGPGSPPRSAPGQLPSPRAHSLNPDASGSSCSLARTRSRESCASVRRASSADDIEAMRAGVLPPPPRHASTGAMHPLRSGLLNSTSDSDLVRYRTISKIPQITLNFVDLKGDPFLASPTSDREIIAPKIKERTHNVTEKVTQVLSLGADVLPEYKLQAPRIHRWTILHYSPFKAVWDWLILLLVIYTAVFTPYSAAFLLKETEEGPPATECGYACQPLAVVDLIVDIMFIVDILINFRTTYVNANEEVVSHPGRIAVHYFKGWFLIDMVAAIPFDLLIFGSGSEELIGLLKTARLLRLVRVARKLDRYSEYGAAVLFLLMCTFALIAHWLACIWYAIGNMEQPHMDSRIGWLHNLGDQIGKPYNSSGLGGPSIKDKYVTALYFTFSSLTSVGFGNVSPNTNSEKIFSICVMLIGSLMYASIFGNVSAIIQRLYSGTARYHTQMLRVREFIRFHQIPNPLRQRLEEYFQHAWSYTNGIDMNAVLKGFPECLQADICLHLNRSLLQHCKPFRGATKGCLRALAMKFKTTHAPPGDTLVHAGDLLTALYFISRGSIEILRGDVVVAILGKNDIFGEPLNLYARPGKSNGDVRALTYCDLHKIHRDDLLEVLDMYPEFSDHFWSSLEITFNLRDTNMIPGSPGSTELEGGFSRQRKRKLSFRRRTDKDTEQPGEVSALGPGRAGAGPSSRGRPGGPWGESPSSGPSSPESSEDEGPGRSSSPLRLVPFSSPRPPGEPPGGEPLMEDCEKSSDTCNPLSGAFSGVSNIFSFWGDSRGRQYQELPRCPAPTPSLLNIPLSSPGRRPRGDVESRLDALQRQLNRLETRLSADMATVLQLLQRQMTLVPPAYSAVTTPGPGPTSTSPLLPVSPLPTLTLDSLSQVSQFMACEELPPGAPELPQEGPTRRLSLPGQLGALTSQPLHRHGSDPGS
# Chain of Histamine H3 receptor (Homo sapiens, UniProt Q9Y5N1) (Q9Y5N1 whole entry): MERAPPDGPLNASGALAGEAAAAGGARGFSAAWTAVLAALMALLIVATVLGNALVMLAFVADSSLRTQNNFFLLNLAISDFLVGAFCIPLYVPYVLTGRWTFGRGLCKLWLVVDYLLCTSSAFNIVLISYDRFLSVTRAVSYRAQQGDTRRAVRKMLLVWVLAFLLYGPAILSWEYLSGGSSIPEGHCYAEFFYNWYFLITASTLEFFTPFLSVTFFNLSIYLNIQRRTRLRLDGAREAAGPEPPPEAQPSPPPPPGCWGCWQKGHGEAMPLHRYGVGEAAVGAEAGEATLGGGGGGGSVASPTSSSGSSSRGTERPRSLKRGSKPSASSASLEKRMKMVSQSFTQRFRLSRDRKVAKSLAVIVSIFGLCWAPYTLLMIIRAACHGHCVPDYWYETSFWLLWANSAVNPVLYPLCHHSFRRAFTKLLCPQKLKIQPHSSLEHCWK
# Chain of Histamine H3 receptor (Rattus norvegicus, UniProt Q9QYN8) (Q9QYN8 whole entry): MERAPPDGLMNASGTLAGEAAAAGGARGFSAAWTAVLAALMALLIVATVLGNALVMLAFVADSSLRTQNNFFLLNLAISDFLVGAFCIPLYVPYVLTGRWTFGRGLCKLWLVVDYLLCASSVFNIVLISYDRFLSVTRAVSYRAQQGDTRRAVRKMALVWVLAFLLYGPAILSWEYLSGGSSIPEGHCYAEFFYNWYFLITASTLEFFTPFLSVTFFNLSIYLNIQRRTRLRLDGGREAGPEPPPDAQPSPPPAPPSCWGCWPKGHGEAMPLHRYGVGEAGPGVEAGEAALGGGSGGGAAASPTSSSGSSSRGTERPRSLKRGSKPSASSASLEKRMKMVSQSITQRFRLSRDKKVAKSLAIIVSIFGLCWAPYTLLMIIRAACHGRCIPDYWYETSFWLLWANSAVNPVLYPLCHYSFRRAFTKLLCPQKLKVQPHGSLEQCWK
# Chain of Cytochrome P450 2C19 (P33261 whole entry): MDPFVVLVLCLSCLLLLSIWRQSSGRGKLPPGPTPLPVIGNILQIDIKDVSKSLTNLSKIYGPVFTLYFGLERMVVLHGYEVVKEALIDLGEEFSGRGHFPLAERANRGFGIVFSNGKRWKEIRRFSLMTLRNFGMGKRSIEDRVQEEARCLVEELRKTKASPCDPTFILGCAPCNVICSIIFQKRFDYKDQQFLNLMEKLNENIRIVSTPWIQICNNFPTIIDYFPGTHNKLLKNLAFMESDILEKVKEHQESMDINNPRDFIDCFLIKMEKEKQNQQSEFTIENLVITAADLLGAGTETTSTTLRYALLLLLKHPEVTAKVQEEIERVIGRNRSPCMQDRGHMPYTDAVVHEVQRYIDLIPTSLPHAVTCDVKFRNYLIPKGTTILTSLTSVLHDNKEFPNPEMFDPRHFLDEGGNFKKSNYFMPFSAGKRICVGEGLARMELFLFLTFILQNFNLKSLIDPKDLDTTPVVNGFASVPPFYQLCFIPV
# Chain of Cytochrome P450 2C9 (P11712 whole entry): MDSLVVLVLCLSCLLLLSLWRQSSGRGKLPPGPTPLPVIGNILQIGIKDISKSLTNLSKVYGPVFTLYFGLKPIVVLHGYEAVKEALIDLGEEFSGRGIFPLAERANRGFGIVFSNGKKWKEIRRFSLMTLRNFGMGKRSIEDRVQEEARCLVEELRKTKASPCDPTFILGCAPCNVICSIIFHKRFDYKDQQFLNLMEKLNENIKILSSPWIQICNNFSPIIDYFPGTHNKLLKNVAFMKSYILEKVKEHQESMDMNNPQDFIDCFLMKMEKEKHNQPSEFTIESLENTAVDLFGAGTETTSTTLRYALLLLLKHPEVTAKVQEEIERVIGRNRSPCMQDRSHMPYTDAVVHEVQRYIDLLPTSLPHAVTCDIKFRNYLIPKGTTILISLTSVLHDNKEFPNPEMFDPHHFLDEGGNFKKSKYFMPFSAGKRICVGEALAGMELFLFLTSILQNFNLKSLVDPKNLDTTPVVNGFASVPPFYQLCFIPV
# Chain of Cytochrome P450 2D6 (P10635 whole entry): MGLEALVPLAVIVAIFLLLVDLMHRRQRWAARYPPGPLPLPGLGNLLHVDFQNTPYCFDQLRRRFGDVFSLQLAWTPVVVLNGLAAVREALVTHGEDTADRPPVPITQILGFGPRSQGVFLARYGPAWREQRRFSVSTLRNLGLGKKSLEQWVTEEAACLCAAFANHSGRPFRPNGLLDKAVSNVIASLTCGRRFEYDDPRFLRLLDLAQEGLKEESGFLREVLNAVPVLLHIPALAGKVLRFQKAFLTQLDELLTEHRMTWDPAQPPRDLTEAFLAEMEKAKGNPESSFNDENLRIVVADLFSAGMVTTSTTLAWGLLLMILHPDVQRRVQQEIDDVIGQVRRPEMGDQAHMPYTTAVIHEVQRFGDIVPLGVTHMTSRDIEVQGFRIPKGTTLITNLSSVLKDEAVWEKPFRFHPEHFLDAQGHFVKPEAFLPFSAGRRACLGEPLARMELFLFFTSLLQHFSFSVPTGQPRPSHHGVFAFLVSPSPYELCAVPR
# Chain of Cytochrome P450 3A4 (P08684 whole entry): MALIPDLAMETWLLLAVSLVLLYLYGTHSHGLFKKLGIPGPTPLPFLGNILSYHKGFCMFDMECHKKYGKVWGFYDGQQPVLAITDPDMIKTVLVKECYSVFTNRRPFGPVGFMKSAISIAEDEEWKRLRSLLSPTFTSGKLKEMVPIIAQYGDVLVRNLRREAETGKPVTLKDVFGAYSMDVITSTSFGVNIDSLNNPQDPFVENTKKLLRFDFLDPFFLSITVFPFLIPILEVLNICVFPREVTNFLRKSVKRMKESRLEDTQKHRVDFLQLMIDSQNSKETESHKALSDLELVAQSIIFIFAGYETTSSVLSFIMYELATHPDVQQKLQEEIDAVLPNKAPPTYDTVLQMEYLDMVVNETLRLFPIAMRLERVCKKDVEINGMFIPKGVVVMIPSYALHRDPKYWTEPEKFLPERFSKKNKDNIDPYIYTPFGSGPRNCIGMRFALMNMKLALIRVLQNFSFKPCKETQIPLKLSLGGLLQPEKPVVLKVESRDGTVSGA
structure (smiles),measurement,setting,value
Cc1cc(N2CC[C@@H](N3CCC[C@H]3C)C2)ccc1NC(=O)c1cc(F)ccc1C,pIC50,Cytochrome P450 2D6,< 4.52
same,pIC50,Cytochrome P450 2C9,< 4.52
same,inhibition at 1 µM,hERG (KCNH2) [1],33.7%
same,pKi,Histamine H3 receptor [2],6.52
same,"metabolised at 20 min, 5 µM",[3],17%
same,"metabolised at 20 min, 5 µM",[4],8%
same,pIC50,Cytochrome P450 1A2,< 4.52
same,pIC50,Cytochrome P450 2C19,< 4.52
same,Activity,Salmonella typhimurium,Non-toxic
same,pIC50,Cytochrome P450 2B6,< 4.52
same,pIC50,Cytochrome P450 3A4,< 4.52
same,inhibition at 10 µM,hERG (KCNH2) [5],77.5%
same,"metabolised at 20 min, 5 µM",[6],27%
same,pKi,Histamine H3 receptor [7],7.13
same,Activity,[8],Non-toxic
